ChEMBL document CHEMBL5126625, “Discovery of AZD4831, a Mechanism-Based Irreversible Inhibitor of Myeloperoxidase, As a Potential Treatment for Heart Failure with Preserved Ejection Fraction” (J Med Chem, 2022)
Converted amounts (≈) assume the structure as drawn.

Tests used:
Myeloperoxidase [1] = molecular target: T1, Myeloperoxidase (Homo sapiens, UniProt P05164); assay: Inhibition of MPO in human HL-60 cells measured after 15 mins in presence of H2O2 by chemiluminescence assay; format: cell-based
T1 sequence (P05164 whole entry): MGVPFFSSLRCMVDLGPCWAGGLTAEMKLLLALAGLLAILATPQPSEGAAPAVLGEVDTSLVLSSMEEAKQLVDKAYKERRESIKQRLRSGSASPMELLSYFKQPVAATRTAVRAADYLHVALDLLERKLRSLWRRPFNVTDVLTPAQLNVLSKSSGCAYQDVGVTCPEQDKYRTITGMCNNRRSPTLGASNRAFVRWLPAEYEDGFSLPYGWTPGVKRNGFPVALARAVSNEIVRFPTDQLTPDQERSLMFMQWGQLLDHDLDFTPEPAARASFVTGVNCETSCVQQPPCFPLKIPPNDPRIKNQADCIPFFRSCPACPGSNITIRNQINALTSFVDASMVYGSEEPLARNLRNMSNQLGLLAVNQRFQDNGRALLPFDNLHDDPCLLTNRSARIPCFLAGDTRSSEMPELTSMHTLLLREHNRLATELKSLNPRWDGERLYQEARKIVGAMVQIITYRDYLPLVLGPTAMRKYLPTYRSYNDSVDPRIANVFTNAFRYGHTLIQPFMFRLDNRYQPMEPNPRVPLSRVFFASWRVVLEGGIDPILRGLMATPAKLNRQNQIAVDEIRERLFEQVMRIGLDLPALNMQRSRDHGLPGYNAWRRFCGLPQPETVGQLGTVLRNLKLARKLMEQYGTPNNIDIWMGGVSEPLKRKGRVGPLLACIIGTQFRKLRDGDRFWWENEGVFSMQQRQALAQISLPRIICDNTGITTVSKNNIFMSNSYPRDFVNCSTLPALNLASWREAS

[2] = Oral bioavailability in Wistar Han rat measured up to 24 hrs by LC-MS/MS analysis; format: ADME, organism-based; settings: in vivo
[3] = Oral bioavailability in Beagle dog measured up to 24 hrs by LC-MS/MS analysis; format: ADME, organism-based, Canis lupus familiaris; settings: in vivo
Thyroid peroxidase = molecular target: T2, Thyroid peroxidase (Homo sapiens, UniProt P07202); assay: Inhibition of human recombinant TPO (1 to 839 residues) expressed in baculovirus-infected insect cells measured after 15 mins in presence of H2O2 by chemiluminescence assay
T2 sequence (P07202 whole entry): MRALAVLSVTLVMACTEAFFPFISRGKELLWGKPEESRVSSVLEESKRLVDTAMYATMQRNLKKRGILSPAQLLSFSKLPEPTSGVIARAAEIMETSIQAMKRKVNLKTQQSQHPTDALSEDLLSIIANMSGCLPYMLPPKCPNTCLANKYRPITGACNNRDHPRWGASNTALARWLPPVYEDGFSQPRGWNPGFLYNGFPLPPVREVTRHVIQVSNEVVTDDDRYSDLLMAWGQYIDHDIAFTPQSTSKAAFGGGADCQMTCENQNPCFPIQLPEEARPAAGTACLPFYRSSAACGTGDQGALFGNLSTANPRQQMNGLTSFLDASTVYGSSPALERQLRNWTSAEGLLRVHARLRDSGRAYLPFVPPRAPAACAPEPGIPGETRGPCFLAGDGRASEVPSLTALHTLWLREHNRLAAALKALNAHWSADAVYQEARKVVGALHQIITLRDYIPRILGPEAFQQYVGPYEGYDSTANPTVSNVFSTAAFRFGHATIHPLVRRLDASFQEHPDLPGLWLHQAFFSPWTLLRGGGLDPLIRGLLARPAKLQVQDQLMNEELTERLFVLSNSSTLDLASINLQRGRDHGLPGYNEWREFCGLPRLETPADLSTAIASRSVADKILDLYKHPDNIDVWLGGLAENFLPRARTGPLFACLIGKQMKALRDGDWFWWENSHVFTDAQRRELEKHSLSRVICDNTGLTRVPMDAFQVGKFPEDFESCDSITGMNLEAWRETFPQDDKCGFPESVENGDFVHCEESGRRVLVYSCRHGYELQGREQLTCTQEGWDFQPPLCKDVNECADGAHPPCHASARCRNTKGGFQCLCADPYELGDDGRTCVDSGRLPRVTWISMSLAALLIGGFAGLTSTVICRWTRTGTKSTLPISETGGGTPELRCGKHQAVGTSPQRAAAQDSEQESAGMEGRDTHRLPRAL
Method in brief: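 IC50 determined against purified enzyme in an in vitro chemiluminescent assay.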

[4] = molecular target: Voltage-gated inwardly rectifying potassium channel KCNH2 (Homo sapiens, UniProt Q12809)
Voltage-gated inwardly rectifying potassium channel KCNH2, sequence (Q12809 whole entry): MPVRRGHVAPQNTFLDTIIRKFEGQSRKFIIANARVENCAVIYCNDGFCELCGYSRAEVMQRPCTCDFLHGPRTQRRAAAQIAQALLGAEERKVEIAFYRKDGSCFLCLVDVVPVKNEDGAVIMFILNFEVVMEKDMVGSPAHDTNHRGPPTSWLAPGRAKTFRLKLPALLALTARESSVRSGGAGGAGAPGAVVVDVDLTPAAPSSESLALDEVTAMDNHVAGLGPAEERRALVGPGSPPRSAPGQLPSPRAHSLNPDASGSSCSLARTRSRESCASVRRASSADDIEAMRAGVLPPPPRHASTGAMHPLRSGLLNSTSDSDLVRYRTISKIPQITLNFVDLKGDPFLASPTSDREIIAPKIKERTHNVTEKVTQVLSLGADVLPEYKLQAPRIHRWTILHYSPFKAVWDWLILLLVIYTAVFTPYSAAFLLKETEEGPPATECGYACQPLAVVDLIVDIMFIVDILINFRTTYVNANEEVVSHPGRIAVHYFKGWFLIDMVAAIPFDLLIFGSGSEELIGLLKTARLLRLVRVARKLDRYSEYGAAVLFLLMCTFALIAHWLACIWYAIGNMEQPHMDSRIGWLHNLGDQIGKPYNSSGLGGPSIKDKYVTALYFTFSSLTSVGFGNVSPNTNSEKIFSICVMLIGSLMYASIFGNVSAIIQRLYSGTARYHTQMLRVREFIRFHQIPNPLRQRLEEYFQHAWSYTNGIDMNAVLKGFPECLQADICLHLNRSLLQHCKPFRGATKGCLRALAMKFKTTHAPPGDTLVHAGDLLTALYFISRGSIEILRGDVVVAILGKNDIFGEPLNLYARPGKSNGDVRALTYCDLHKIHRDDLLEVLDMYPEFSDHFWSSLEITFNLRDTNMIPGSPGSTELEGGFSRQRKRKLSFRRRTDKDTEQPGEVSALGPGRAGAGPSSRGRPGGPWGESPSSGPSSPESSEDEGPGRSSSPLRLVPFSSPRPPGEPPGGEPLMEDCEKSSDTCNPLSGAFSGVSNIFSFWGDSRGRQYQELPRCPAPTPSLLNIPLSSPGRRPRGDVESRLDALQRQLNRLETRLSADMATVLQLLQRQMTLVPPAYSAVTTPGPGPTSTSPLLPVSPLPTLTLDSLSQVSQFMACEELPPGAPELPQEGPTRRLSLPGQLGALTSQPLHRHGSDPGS

[5] = Apparent permeability of the compound across apical to basolateral side in human Caco-2 cells at 10 uM by LC-MS/MS analysis
Myeloperoxidase [6] = molecular target: T1, Myeloperoxidase; assay: Inhibition of MPO (unknown origin) measured after 15 mins in presence of H2O2 by chemiluminescence assay
physchem = settings: phosphate buffer, pH 7.4
[7] = Lipophilicity, log D of the compound; settings: octanol/water
Cytochrome P450 3A4 = Cytochrome P450 3A4 (Homo sapiens, UniProt P08684)
Cytochrome P450 3A4, sequence (P08684 whole entry): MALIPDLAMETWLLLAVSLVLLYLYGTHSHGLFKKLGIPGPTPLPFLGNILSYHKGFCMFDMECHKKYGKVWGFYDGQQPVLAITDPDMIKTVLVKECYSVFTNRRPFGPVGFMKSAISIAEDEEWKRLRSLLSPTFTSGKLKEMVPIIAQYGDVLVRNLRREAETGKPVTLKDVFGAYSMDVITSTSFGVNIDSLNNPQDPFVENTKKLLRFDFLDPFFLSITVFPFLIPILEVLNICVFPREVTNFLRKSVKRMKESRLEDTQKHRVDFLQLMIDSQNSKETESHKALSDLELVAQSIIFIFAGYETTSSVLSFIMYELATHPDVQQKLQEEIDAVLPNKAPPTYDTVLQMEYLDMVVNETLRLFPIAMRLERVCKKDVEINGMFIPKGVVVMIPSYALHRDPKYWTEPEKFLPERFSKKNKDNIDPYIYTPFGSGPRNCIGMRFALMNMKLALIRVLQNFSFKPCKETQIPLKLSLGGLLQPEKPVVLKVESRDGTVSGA

Myeloperoxidase [8] = molecular target: T1, Myeloperoxidase; assay: Displacement of benzhydroxamic acid from native state MPO (unknown origin) by 1D NMR reporter assay
Cytochrome P450 1A2 = molecular target: T3, Cytochrome P450 1A2 (Homo sapiens, UniProt P05177); assay: Inhibition of human recombinant CYP1A2 using coumarin as substrate preincubated with enzyme for 10 mins followed by NADPH addition and measured after 20 to 50 mins by fluorescence based method
T3 sequence (P05177 whole entry): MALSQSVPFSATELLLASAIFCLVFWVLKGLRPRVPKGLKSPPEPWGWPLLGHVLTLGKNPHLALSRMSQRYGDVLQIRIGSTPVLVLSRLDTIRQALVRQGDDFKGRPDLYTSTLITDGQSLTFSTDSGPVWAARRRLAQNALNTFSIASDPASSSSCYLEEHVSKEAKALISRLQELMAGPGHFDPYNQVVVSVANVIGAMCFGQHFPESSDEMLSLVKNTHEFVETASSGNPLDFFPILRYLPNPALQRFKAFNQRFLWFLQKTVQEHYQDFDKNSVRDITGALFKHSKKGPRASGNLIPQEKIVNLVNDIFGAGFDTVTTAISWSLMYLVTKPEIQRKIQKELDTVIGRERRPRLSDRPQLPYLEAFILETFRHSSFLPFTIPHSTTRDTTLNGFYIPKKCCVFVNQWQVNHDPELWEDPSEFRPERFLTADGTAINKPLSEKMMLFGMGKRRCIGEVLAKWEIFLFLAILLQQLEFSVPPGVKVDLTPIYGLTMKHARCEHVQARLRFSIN

Cytochrome P450 2D6 = Cytochrome P450 2D6 (Homo sapiens, UniProt P10635); assay: Inhibition of CYP2D6 (unknown origin) using coumarin as substrate preincubated with enzyme for 10 mins followed by NADPH addition and measured after 20 to 50 mins by fluorescence based method
Cytochrome P450 2D6, sequence (P10635 whole entry): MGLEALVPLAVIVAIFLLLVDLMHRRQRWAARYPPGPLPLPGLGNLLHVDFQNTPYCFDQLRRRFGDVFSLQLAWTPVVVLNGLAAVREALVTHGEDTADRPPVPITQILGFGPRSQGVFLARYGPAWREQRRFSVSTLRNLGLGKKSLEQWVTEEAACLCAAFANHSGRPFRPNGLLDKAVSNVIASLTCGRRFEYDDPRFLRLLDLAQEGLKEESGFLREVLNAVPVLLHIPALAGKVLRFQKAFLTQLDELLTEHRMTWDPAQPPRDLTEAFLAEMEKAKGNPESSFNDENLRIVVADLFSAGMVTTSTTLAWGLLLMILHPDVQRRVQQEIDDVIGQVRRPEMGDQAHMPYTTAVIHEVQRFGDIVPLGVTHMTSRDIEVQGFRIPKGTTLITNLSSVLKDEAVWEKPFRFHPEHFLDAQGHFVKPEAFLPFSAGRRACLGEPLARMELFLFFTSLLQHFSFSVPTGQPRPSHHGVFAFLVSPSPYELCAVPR

Cytochrome P450 2C9 = Cytochrome P450 2C9 (Homo sapiens, UniProt P11712); assay: Inhibition of human recombinant CYP2C9 using coumarin as substrate preincubated with enzyme for 10 mins followed by NADPH addition and measured after 20 to 50 mins by fluorescence based method
Cytochrome P450 2C9, sequence (P11712 whole entry): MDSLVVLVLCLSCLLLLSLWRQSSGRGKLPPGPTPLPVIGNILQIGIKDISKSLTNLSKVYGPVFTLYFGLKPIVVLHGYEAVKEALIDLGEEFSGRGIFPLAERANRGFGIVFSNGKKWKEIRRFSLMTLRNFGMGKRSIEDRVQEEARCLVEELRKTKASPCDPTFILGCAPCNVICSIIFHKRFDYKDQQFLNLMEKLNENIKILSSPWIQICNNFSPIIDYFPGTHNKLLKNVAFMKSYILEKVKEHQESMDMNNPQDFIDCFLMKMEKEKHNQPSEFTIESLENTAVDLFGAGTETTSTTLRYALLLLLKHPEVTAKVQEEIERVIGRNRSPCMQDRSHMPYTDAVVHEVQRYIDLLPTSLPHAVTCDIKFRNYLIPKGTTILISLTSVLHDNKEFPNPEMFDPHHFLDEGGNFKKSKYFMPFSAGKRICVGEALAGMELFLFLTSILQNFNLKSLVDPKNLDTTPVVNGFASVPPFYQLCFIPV

Cytochrome P450 2C19 = Cytochrome P450 2C19 (Homo sapiens, UniProt P33261); assay: Inhibition of human recombinant CYP2C19 using coumarin as substrate preincubated with enzyme for 10 mins followed by NADPH addition and measured after 20 to 50 mins by fluorescence based method
Cytochrome P450 2C19, sequence (P33261 whole entry): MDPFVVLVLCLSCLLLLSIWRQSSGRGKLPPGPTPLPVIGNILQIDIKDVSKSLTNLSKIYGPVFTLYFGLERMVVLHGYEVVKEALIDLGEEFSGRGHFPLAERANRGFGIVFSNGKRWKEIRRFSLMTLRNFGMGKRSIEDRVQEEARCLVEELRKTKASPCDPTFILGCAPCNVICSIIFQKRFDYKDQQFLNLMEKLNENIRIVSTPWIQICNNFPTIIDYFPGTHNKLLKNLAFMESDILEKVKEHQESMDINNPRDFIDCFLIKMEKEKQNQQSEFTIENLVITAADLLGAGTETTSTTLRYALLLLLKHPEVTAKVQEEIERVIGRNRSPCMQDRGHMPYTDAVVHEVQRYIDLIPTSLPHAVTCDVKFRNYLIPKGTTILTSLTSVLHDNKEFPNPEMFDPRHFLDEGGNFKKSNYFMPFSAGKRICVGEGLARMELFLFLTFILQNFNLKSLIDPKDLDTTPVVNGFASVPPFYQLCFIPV

[9] = Drug uptake in heat-inactivated human liver microsomes assessed as covalent binding at 10 uM incubated for 60 mins by LC/MS analysis; format: ADME, Microsome; settings: 1 h
Method in brief: (§1)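 Human liver microsomes incubated with the [14C]-labelled compound to measure covalent binding to microsomal protein.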

[10] = Drug uptake in human liver microsomes assessed as covalent binding at 10 uM incubated for 60 mins by LC/MS analysis; format: ADME, Microsome; settings: 1 h; method in brief: as §1
[11] = Drug uptake in human liver microsomes assessed as covalent binding at 10 uM incubated for 60 mins in presence of formaldehyde by LC/MS analysis; format: ADME, Microsome; settings: 1 h
Method in brief: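 Covalent binding of the [14C]-labelled compound in human liver microsome incubations with 5 mM formaldehyde added.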

[12] = Drug uptake in human liver microsomes assessed as covalent binding at 10 uM incubated for 60 mins in presence of NADPH by LC/MS analysis; format: ADME, Microsome; settings: 1 h; method in brief: as §1
[13] = Drug uptake in human hepatocytes assessed as covalent binding measured per mg protein; format: ADME, cell-based, Hepatocyte
Method in brief: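 [14C]-labelled compound incubated with human hepatocytes; covalently bound radioactivity expressed as pmol per mg protein.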

SMILES | IC50 (Myeloperoxidase [1]) | IC50 (Thyroid peroxidase) | Papp A→B at 10 µM [5] | IC50 (Myeloperoxidase [6]) | solubility thermodynamic at 18 h (physchem) | logD [7] | other results
CNCc1cc(Cl)ccc1Cn1c(=S)[nH]c(=O)c2[nH]ccc21 | 6600 nM | 2100 nM | 17 ×10⁻⁶ cm/s | 15.9 nM | 160 µM (≈ 53.6 µg/mL) | 1.3 | bioavailability [2]: 60%; bioavailability [3]: 72%; IC50 [4]: 10000 nM; IC50 (Cytochrome P450 3A4): > 30000 nM
O=c1[nH]c(=S)n(C[C@H]2CCCO2)c2nc[nH]c12 | 29000 nM | 2400 nM | – | 279 nM | – | – | Kd (Myeloperoxidase [8]): 63100 nM
NCc1cc(Cl)ccc1Cn1c(=S)[nH]c(=O)c2[nH]ccc21 | – | 1300 nM | 6 ×10⁻⁶ cm/s | – | 42 µM (≈ 13.5 µg/mL) | 1.2 | bioavailability [2]: 68%; bioavailability [3]: 45%; IC50 [4]: > 40000 nM; IC50 (Cytochrome P450 1A2): > 30000 nM; IC50 (Cytochrome P450 2D6): > 30000 nM; IC50 (Cytochrome P450 2C9): > 30000 nM; IC50 (Cytochrome P450 3A4): 19000 nM; IC50 (Cytochrome P450 2C19): > 30000 nM
O=c1[nH]c(=S)n(Cc2ccccc2CN2CCC2)c2cc[nH]c12 | 6600 nM | 1500 nM | 19 ×10⁻⁶ cm/s | 15.1 nM | 930 µM (≈ 304 µg/mL) | 1 | –
CNCc1c(Cl)cccc1Cn1c(=S)[nH]c(=O)c2[nH]ccc21 | 9400 nM | 4200 nM | 19 ×10⁻⁶ cm/s | 39.3 nM | 150 µM (≈ 50.2 µg/mL) | 1.3 | –
COc1ccc(Cl)cc1-c1cc(=O)[nH]c(=S)n1CC(N)=O [PF-06282999] | – | 990 nM | – | – | – | – | –
C[C@H](N)c1cc(Cl)ccc1Cn1c(=S)[nH]c(=O)c2[nH]ccc21 | – | 1100 nM | 10 ×10⁻⁶ cm/s | – | 850 µM (≈ 285 µg/mL) | 1.4 | –
CC(C)NCc1ccccc1Cn1c(=S)[nH]c(=O)c2[nH]ccc21 | 13000 nM | 8100 nM | 12 ×10⁻⁶ cm/s | 30.9 nM | 140 µM (≈ 46 µg/mL) | 0.9 | –
CC(C)NCc1ccccc1Cn1c(=S)[nH]c(=O)c2[nH]cnc21 | 80000 nM | 4200 nM | 0.89 ×10⁻⁶ cm/s | 38.6 nM | 18 µM (≈ 5.93 µg/mL) | 0.3 | –
CNCc1ccc(Cl)cc1Cn1c(=S)[nH]c(=O)c2[nH]ccc21 | 6100 nM | 1900 nM | 9.6 ×10⁻⁶ cm/s | 27.1 nM | 210 µM (≈ 70.3 µg/mL) | 1.1 | –
NCc1cc(Cl)ccc1Cn1c2cc[nH]c2c(=O)[nH][14c]1=S | – | – | – | – | – | – | Drug uptake [9]: Active; Drug uptake [10]: Active; Drug uptake [11]: Active; Drug uptake [12]: Active; Drug uptake [13]: 95 pmol
C[C@@H](N)c1cc(Cl)ccc1Cn1c(=S)[nH]c(=O)c2[nH]cnc21 | – | 770 nM | – | – | – | – | –
O=c1[nH]c(=S)n(Cc2ccc(F)cc2)c2nc[nH]c12 | – | 590 nM | – | – | – | – | –
CC(=O)NCc1cc(Cl)ccc1Cn1c(=S)[nH]c(=O)c2[nH]ccc21 | 16000 nM | 1400 nM | 11 ×10⁻⁶ cm/s | 140 nM | 3.3 µM (≈ 1.2 µg/mL) | 2 | –
NC(c1ccccc1)c1ccccc1Cn1c(=S)[nH]c(=O)c2[nH]ccc21 (centres undefined) | – | 1390 nM | 18 ×10⁻⁶ cm/s | – | 8.3 µM (≈ 3.01 µg/mL) | 1.7 | –
CN[C@H](C)c1cc(Cl)ccc1Cn1c(=S)[nH]c(=O)c2[nH]ccc21 (racemic) | 4600 nM | 1100 nM | 19 ×10⁻⁶ cm/s | 12.7 nM | 190 µM (≈ 66.3 µg/mL) | 1.5 | –
